Data as given in article PMC3240686 (Journal of medicinal chemistry, 2011).

What was measured:
[1] = tested on: carrageenan-induced thermal hyperalgesia; test: Carrageenan-induced thermal hyperalgesia; format: in vivo; settings: rats; for block of development of carrageenan-induced hyperalgesia, i.p.: i.p. injection 10 mg/kg; for block of development of carrageenan-induced hyperalgesia, i.p. / block of carrageenan-induced hyperalgesia, oral: 30 min before carrageenan, n=3; for antihyperalgesic effect and its duration: oral 100 mg/kg, n=2, time post-carrageenan; for activity at inhibiting hyperalgesia: carrageenan model
In short: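 Under light CO2 (80%)/O2 (20%) anaesthesia, rats received subplantar 1% carrageenan in saline (vehicle: saline) into the right hindpaw. For prophylactic dosing, drug or vehicle was given by gavage or i.p. 30 min before carrageenan. Heat hyperalgesia was measured by the Hargreaves plantar test, with an infrared stimulus from below and a 20 s cut-off. The read-out was change in paw-withdrawal latency (s).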

[2] = Observed acute toxicity in the carrageenan hyperalgesia studies; format: in vivo, rats
[3] = Relative lipophilicity by reversed phase HPLC retention factors; format: physicochemical; settings: relative to parent compound 7, isocratic conditions
[4] = Cyclic voltammetry in CH2Cl2; format: physicochemical
[5] = tested on: mechano-allodynia after CCI of the sciatic nerve; test: Chronic constriction injury; format: in vivo; settings: mice
[6] = octanol-water, slow stir method
[7] = dose 300 mg/kg, 2 h time point, n=6

## CC[n+]1ccccc1-c1c2nc(c(-c3cccc[n+]3CC)c3ccc([n-]3)c(-c3cccc[n+]3CC)c3nc(c(-c4cccc[n+]4CC)c4ccc1[n-]4)C=C3)C=C2.[Mn+3] [Mn(III)-TE-2-PyP^5+, Mn(III) meso-tetrakis[(N-ethyl)pyridinium-2-yl]porphyrin (5+), reference compound]
[1]
  block of development of carrageenan-induced hyperalgesia, i.p.: blocked the development of carrageenan-induced hyperalgesia
[1]; oral gavage 100 mg/kg
  block of carrageenan-induced hyperalgesia, oral: only 7 is able to block hyperalgesia when given orally
[2]; i.p., 3 fold higher dose than the one required to block hyperalgesia
  mortality: 100%

## CC(=O)Nc1ccc(O)cc1 [acetaminophen, reference compound]
[1]; [7]
  % inhibition of hyperalgesia: 20±4%

## CC(=O)Oc1ccccc1C(=O)O [aspirin, reference compound]
[1]; [7]
  % inhibition of hyperalgesia: 50±6%

## CC(C)Cc1ccc(C(C)C(=O)O)cc1 (centres unmarked) [ibuprofen, reference compound]
[1]; [7]
  % inhibition of hyperalgesia: 99±5%

## Mn(III)-5,15-bis(4-acetoxymethyl)phenyl-TCHP [Compound 16a]
[1]
  antihyperalgesic effect and its duration: strong antihyperalgesic effect out to 2 hours post-carrageenan but the effect was lost at 3 hours
[3]
  relative lipophilicity by RPHPLC retention factor: progressively more lipophilic

## Mn(III)-5,15-bis(4-hydroxymethyl)phenyl-TCHP [Compound 15]
[1]
  antihyperalgesic effect and its duration: excellent potency out to the 5 hour time point
[3]
  relative lipophilicity by RPHPLC retention factor: substantially less lipophilic than parent compound 7

## Mn(III)-5,15-bis(4-isobutyryloxymethyl)phenyl-TCHP [Compound 16c]
[1]
  antihyperalgesic effect and its duration: potent anti-hyperalgesic action out to the 5 hour time point
[3]
  relative lipophilicity by RPHPLC retention factor: progressively more lipophilic

## Mn(III)-5,15-bis(4-propionyloxymethyl)phenyl-TCHP [Compound 16b]
[1]
  antihyperalgesic effect and its duration: strong antihyperalgesic effect out to 3 hours with a decline in this effect occurring in the 4–5 hour time period
[3]
  relative lipophilicity by RPHPLC retention factor: progressively more lipophilic

## Mn(III)-5,15-di-phenyl-TCHP Chloride [Compound 10]
[4]; cyclic voltammetry in CH2Cl2
  reversible (presumably porphyrin-based) oxidation potential: 0.89 V. vs. ferrocene
[4]; cyclic voltammetry in CH2Cl2, chemically reversible
  Mn(II/III) couple: −0.79 V vs. ferrocene
[1]
  activity at inhibiting hyperalgesia: active at inhibiting hyperalgesia

## Mn(III)-5, 10, 15, 25-tetrakis-phenyl-TCHP Chloride [Compound 12]
[1]
  activity at inhibiting hyperalgesia: active at inhibiting hyperalgesia

## Mn(III)-TCHP Chloride [Compound 7]
[1]; 100 mg/kg oral gavage at 3 h post carrageenan, 4 hour time point
  reversal of established hyperalgesia: pain at 1 h after dosing: pain was substantially reduced
[1]
  block of development of carrageenan-induced hyperalgesia, i.p.: blocked the development of carrageenan-induced hyperalgesia
[1]; oral gavage 100 mg/kg
  block of carrageenan-induced hyperalgesia, oral: able to block hyperalgesia when given orally
[1]; oral gavage 100 mg/kg, for 2 h
  % inhibition of hyperalgesia: ~100%
[1]; oral gavage 100 mg/kg, out to 5 h
  inhibitory effect at late time: substantial inhibitory effect maintained out to 5 h
[5]; oral 10–100 mg/kg
  effect on withdrawal responses of contralateral paws: no effect
[5]; oral 10–100 mg/kg at time of peak mechano-allodynia, n=4
  reversal of neuropathic pain (mechano-allodynia): rapid, dose-dependent and near-to-maximal reversal of neuropathic pain within 1h post-dosing
[5]; oral, at time of peak reversal, n=4
  95% CI of ED50: 15.64 to 51.67 mg/kg/day
[5]; oral, day 7 after CCI, at time of peak reversal, n=4
  ED50, reversal of mechano-allodynia: 28 mg/kg
[2]; doses at least 6–8 fold higher than the one needed to block hyperalgesia
  acute toxicity: no observable acute toxicities
[6]
  LogP: 3.77
